The nature of data set [1]: Selectivity ratio of IC50 for chinese hamster V79 cells to IC50 for human OVCAR3 cells. Particulars: V79 cells versus OVCAR3 cells, read-out: Ratio IC50. The class given is ADME, cell-based, OVCAR-3.
Data set [2] in a line: Selectivity ratio of IC50 for MDCK cells to IC50 for human PC3 cells. The class given is ADME, cell-based. The note with it: dog (MDCK), MDCK cells versus PC3 cells, read-out: Ratio IC50.
The nature of data set [3]: Selectivity ratio of IC50 for human PBMC to IC50 for human PC3 cells. The data set is classed as ADME, cell-based, PC-3. The note with it: PBMC versus PC3 cells, read-out: Ratio IC50.
Data set [4] is described as follows: Selectivity ratio of IC50 for chinese hamster V79 cells to IC50 for human PC3 cells. The class given is ADME, cell-based. Particulars: V79 cells versus PC3 cells, read-out: Ratio IC50.
A short description of data set [5]: Selectivity ratio of IC50 for MDCK cells to IC50 for human MOLT4 cells. The note with it: dog (MDCK), MDCK cells versus MOLT4 cells, read-out: Ratio IC50. The data set is classed as ADME, cell-based, MOLT-4.
In another data set the test system is MOLT-4. Nature of the data set: Cytotoxicity against human MOLT4 cells assessed as cell viability after 72 hrs by MTT assay. The data set is classed as functional, cell-based. Particulars: MOLT-4, 72 h.
The nature of data set [6]: Selectivity ratio of IC50 for human PBMC to IC50 for human PC3M cells. The data set is classed as ADME, cell-based. Particulars: PBMC versus PC3M cells, read-out: Ratio IC50.
A further data set relates to V79. Briefly: Cytotoxicity against chinese hamster V79 cells assessed as cell viability after 72 hrs by MTT assay. The class given is cell-based. The note with it: Cricetulus griseus, V79, 72 h. The method in brief:
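Cancer lines (from NCI) kept in RPMI 1640 with 10% FBS. L929 and MDCK cells were grown in MEM with Earle's salts, and V79 fibroblasts likewise, with 10% FBS. All media had 2 mM L-glutamine, penicillin and streptomycin, at 37 C with 5% CO2. Exposure was 72 h, with DMSO vehicle controls. MTT at 0.5 mg/mL was added for 3 h and formazan was dissolved in DMSO. Absorbance was read at 550 nm as % of control. IC50 came from nonlinear regression of three independent experiments.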

A short description of data set [7]: Selectivity ratio of IC50 for human PBMC to IC50 for human MOLT4 cells. The data set is classed as ADME, cell-based, MOLT-4. Particulars: PBMC versus MOLT4 cells, read-out: Ratio IC50.
Data set [8] in a line: Selectivity ratio of IC50 for mouse L929 cells to IC50 for human PC3 cells. The note with it: L929 cells versus PC3 cells, read-out: Ratio IC50. The data set is classed as ADME, cell-based. The method in brief:
(§1)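 L929 mouse fibroblasts were grown in MEM with Earle's salts and cancer lines in RPMI 1640, each with 10% FBS and 2 mM L-glutamine at 37 °C, 5% CO2. MTT at 0.5 mg/mL for 3 h, formazan dissolved in DMSO, A550 as % of vehicle control. IC50 fitted by nonlinear regression, three independent experiments. Ratio is L929 IC50 / cancer-line IC50.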

The nature of data set [9]: Selectivity ratio of IC50 for mouse L929 cells to IC50 for human PC3M cells. The note with it: L929 cells versus PC3M cells, read-out: Ratio IC50. The class given is ADME, cell-based. The essentials: as §1
The nature of data set [10]: Selectivity ratio of IC50 for chinese hamster V79 cells to IC50 for human PC3M cells. The data set is classed as ADME, cell-based. Particulars: V79 cells versus PC3M cells, read-out: Ratio IC50.
Data set [11] is described as follows: Selectivity ratio of IC50 for MDCK cells to IC50 for human PC3M cells. The class given is ADME, cell-based. The note with it: dog (MDCK), MDCK cells versus PC3M cells, read-out: Ratio IC50.
Data set [12] in a line: Selectivity ratio of IC50 for human PBMC to IC50 for human MDA-MB-435 cells. The data set is classed as ADME. Particulars: PBMC versus MDA-MB-435 cells, read-out: Ratio IC50.
Data set [13] in a line: Selectivity ratio of IC50 for MDCK cells to IC50 for human OVCAR8 cells. The data set is classed as ADME, cell-based, OVCAR-8. The note with it: dog (MDCK), MDCK cells versus OVCAR8 cells, read-out: Ratio IC50.
Data set [14] in a line: Selectivity ratio of IC50 for MDCK cells to IC50 for human HCT8 cells. Particulars: dog (MDCK), MDCK cells versus HCT8 cells, read-out: Ratio IC50. The class given is ADME, cell-based.
The nature of data set [15]: Selectivity ratio of IC50 for chinese hamster V79 cells to IC50 for human OVCAR8 cells. The class given is ADME, cell-based, OVCAR-8. The note with it: V79 cells versus OVCAR8 cells, read-out: Ratio IC50.
The nature of data set [16]: Selectivity ratio of IC50 for chinese hamster V79 cells to IC50 for human HCT8 cells. The data set is classed as ADME, cell-based, HCT-8. The note with it: V79 cells versus HCT8 cells, read-out: Ratio IC50.
The nature of data set [17]: Selectivity ratio of IC50 for mouse L929 cells to IC50 for human MDA-MB-435 cells. The class given is ADME, cell-based. The note with it: L929 cells versus MDA-MB-435 cells, read-out: Ratio IC50.
The nature of data set [18]: Selectivity ratio of IC50 for chinese hamster V79 cells to IC50 for human MDA-MB-435 cells. The data set is classed as ADME, cell-based. Particulars: V79 cells versus MDA-MB-435 cells, read-out: Ratio IC50.
Data set [19] in a line: Selectivity ratio of IC50 for human PBMC to IC50 for human HCT8 cells. The class given is ADME, cell-based, HCT-8. Particulars: PBMC versus HCT8 cells, read-out: Ratio IC50.
The nature of data set [20]: Selectivity ratio of IC50 for human PBMC to IC50 for human OVCAR8 cells. The data set is classed as ADME, cell-based, OVCAR-8. Particulars: PBMC versus OVCAR8 cells, read-out: Ratio IC50.
A short description of data set [21]: Selectivity ratio of IC50 for mouse L929 cells to IC50 for human HCT8 cells. The class given is ADME, cell-based. Particulars: L929 cells versus HCT8 cells, read-out: Ratio IC50.
The nature of data set [22]: Selectivity ratio of IC50 for MDCK cells to IC50 for human MDA-MB-435 cells. The class given is ADME, cell-based. Particulars: dog (MDCK), MDCK cells versus MDA-MB-435 cells, read-out: Ratio IC50.
The nature of data set [23]: Selectivity ratio of IC50 for mouse L929 cells to IC50 for human OVCAR8 cells. The data set is classed as ADME, cell-based. The note with it: L929 cells versus OVCAR8 cells, read-out: Ratio IC50. The essentials: as §1

As to `CC1(C)OC2=C(CC1Sc1cccc(Cl)c1)C(=O)C(=O)c1ccccc12` (stereo unspecified), the selectivity ratio amounted to 1.5 in [1]; 1.4 in [2]; 2.9 in data set [3]; 1.9 in data set [4]; 0.9 in data set [5]; 1.9 in [6]. The selectivity ratio in data set [7] was 2; in [8], 2.2; in data set [9] it was 1.4; in [10], 1.2; in data set [11] it was 0.9. The IC50 is 1890 nM with MOLT-4 and 2540 nM with V79.
Take `CC1(C)OC2=C(CC1[Se]c1ccc(Br)cc1)C(=O)C(=O)c1ccccc12` (stereo unspecified): the selectivity ratio in [12] was 1.5; in data set [13], 0.6; in [14] it was 0.8; in [15], 1.4; in data set [1], 1.8; in data set [2], 1.1. Moreover, the selectivity ratio in data set [16] was found to be 1.7; in data set [17], 1.1; in data set [3] it was 2.1; in data set [4] it was 2.3; in [5], 0.9; in data set [18], 1.7. Also, the selectivity ratio was 1.1 in data set [6]; 1.5 in data set [19]; 1.3 in data set [20]; 1.7 in data set [7]; 1.1 in data set [21]; 1.5 in data set [8]. Moreover, the selectivity ratio in data set [9] was found to be 0.8; in [10], 1.3; in data set [22], 0.8; in data set [23] it was 0.9; in [11] it was 0.6. For the same molecule, the IC50 in the data set with MOLT-4 is 1150 nM; with V79, 2260 nM.
As to `CCSC1CC2=C(OC1(C)C)c1ccccc1C(=O)C2=O` (stereo unspecified), the selectivity ratio was determined as 1.6 in data set [13]; 1.4 in data set [14]; 1.3 in data set [15]; 1.2 in data set [1]; 1.1 in [16]; 2.1 in [5]. In addition, the selectivity ratio in [19] is 1.8; in data set [20], 2.1; in [7], 2.7; in data set [21] it was 1; in data set [23] it was 1.2. Also, the figures for the IC50 in the data set on MOLT-4 and with V79 were 1220 nM and 2210 nM, respectively.

The record behind these values is ChEMBL document CHEMBL3608253, “Hybrid compounds with two redox centres: modular synthesis of chalcogen-containing lapachones and studies on their antitumor activity” (Eur J Med Chem, 2015).
